Results on twelve molecules are retold here after ChEMBL document CHEMBL1136700, “Identification of a broad-spectrum azasordarin with improved pharmacokinetic properties” (Bioorg Med Chem Lett, 2003).

Values after ≈ are worked out from the molar mass of the structure shown. Some results are limits rather than exact numbers.

What all share (assay type): functional
The subject of one assay is Candida albicans. Nature of the assay: Minimum inhibitory concentration (MIC) to Candida albicans after 48 hr. In a few lines:
(§1)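 Antifungal susceptibility read visually; MIC taken as lowest drug concentration giving 90–100% inhibition of visible growth relative to drug-free controls, read over 48 h, or after 24 h where footnoted. Organisms: C. parapsilosis, C. albicans, Cryptococcus neoformans, C. glabrata, Aspergillus fumigatus, Aspergillus flavus.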

A further assay has as its system Nakaseomyces glabratus. Nature of the assay: Minimum inhibitory concentration (MIC) to Candida glabrata after 48 hours. Conditions: Nakaseomyces glabratus, 48 h; read-out: MIC. An outline of the steps: as §1
The next assay deals with Aspergillus fumigatus. Nature of the assay: Minimum inhibitory concentration (MIC) to Aspergillus fumigatus after 48 hr. Conditions: Aspergillus fumigatus, 48 h; read-out: MIC. An outline of the steps: as §1
A further assay has as its system Candida parapsilosis. Briefly: Minimum inhibitory concentration (MIC) to Candida parapsilosis after 48 hr. The note with it: Lodderomyces parapsilosis, 48 h; read-out: MIC. In a few lines: as §1
Another assay concerns Aspergillus flavus. Briefly: Minimum inhibitory concentration (MIC) against Aspergillus flavus after 24 hours. The note with it: Aspergillus flavus, 24 h; read-out: MIC. An outline of the steps: as §1
In a further assay the test system is Cryptococcus neoformans. Briefly: Minimum inhibitory concentration against Cryptococcus neoformans after 48 hours. In a few lines:
as §1

One may read the MIC as the lowest concentration found to suppress growth. For the molecule `CC(C)C1=CC2CC3(C=O)[C@@H]4CC[C@@H](C)[C@H]4CC2(CO[C@H]2CN(C4C=CCCC4)[C@H](C)CO2)[C@]13C(=O)O` (some centres not stated), the MIC in the assay with Candida albicans was 2 µg/mL (≈ 3.91 µM); in the assay on Nakaseomyces glabratus, 8 µg/mL (≈ 15.6 µM); in the assay on Aspergillus fumigatus, greater than 128 µg/mL; with Candida parapsilosis, greater than 128 µg/mL; in the assay with Aspergillus flavus, greater than 128 µg/mL; against Cryptococcus neoformans, greater than 128 µg/mL.
For the molecule `C=CCN1C[C@H](OCC23C[C@@H]4[C@H](C)CC[C@H]4C4(C=O)CC2C=C(C(C)C)[C@@]34C(=O)O)OC[C@H]1C`, the MIC against Candida albicans is 0.125 µg/mL (≈ 0.265 µM); in the assay with Nakaseomyces glabratus, 0.25 µg/mL (≈ 0.53 µM); in the assay on Aspergillus fumigatus it was greater than 128 µg/mL; in the assay with Candida parapsilosis it was 64 µg/mL (≈ 136 µM); in the assay with Aspergillus flavus, greater than 128 µg/mL; against Cryptococcus neoformans it was 128 µg/mL (≈ 271 µM).
For `CC(C)CN1C[C@H](OCC23C[C@@H]4[C@H](C)CC[C@H]4C4(C=O)CC2C=C(C(C)C)[C@@]34C(=O)O)OC[C@H]1C`, the MIC in the assay with Candida albicans was less than 0.06 µg/mL; with Nakaseomyces glabratus it was 1 µg/mL (≈ 2.05 µM); with Aspergillus fumigatus, greater than 128 µg/mL; with Candida parapsilosis it was greater than 128 µg/mL; in the assay with Aspergillus flavus, greater than 128 µg/mL; against Cryptococcus neoformans, 32 µg/mL (≈ 65.6 µM).
Consider `CC(C)C1=CC2CC3(C=O)[C@@H]4CC[C@@H](C)[C@H]4CC2(CO[C@H]2CN(CC=C(F)F)[C@H](C)CO2)[C@]13C(=O)O`, for which the MIC against Candida albicans is 0.125 µg/mL (≈ 0.246 µM); in the assay with Nakaseomyces glabratus, 1 µg/mL (≈ 1.97 µM); in the assay with Aspergillus fumigatus, greater than 128 µg/mL; in the assay with Candida parapsilosis, 64 µg/mL (≈ 126 µM); with Aspergillus flavus, greater than 128 µg/mL; with Cryptococcus neoformans, 64 µg/mL (≈ 126 µM).
In the case of `C=C(Cl)CN1C[C@H](OCC23C[C@@H]4[C@H](C)CC[C@H]4C4(C=O)CC2C=C(C(C)C)[C@@]34C(=O)O)OC[C@H]1C(F)(F)F`, the MIC in the assay on Candida albicans was less than 0.06 µg/mL; in the assay with Nakaseomyces glabratus it was 1 µg/mL (≈ 1.79 µM); in the assay with Aspergillus fumigatus, greater than 128 µg/mL; in the assay on Candida parapsilosis, greater than 128 µg/mL; in the assay on Aspergillus flavus it was greater than 128 µg/mL; in the assay with Cryptococcus neoformans, greater than 128 µg/mL.
Consider `CC(C)C1=CC2CC3(C=O)[C@@H]4CC[C@@H](C)[C@H]4CC2(CO[C@H]2CN[C@H](C)CO2)[C@]13C(=O)O`, for which the MIC against Candida albicans is 8 µg/mL (≈ 18.5 µM); with Nakaseomyces glabratus it was 64 µg/mL (≈ 148 µM); in the assay with Aspergillus fumigatus, greater than 128 µg/mL; in the assay on Candida parapsilosis, greater than 128 µg/mL; with Aspergillus flavus it was greater than 128 µg/mL; in the assay with Cryptococcus neoformans, greater than 128 µg/mL.
As for `C=C(Cl)CON1C[C@H](OCC23C[C@@H]4[C@H](C)CC[C@H]4C4(C=O)CC2C=C(C(C)C)[C@@]34C(=O)O)OC[C@H]1C`, the MIC with Candida albicans is 0.125 µg/mL (≈ 0.239 µM); in the assay with Nakaseomyces glabratus, 2 µg/mL (≈ 3.83 µM); in the assay on Aspergillus fumigatus, greater than 128 µg/mL; in the assay with Candida parapsilosis, greater than 128 µg/mL; with Aspergillus flavus, greater than 128 µg/mL; in the assay on Cryptococcus neoformans, 1 µg/mL (≈ 1.92 µM).
Consider `CC(C)C1=CC2CC3(C=O)[C@@H]4CC[C@@H](C)[C@H]4CC2(CO[C@H]2CN(S(=O)(=O)C4CC4)[C@H](C)CO2)[C@]13C(=O)O`, for which the MIC with Candida albicans is 32 µg/mL (≈ 59.7 µM); with Nakaseomyces glabratus, 128 µg/mL (≈ 239 µM); in the assay with Aspergillus fumigatus, greater than 128 µg/mL; in the assay on Candida parapsilosis, greater than 128 µg/mL; in the assay on Aspergillus flavus it was greater than 128 µg/mL; against Cryptococcus neoformans, greater than 128 µg/mL.
For `C=C(Cl)CN1C[C@H](OCC23C[C@@H]4[C@H](C)CC[C@H]4C4(C=O)CC2C=C(C(C)C)[C@@]34C(=O)O)O[C@H](C)[C@H]1C`, the MIC in the assay on Candida albicans is less than 0.06 µg/mL; in the assay on Nakaseomyces glabratus, 0.25 µg/mL (≈ 0.481 µM); in the assay with Aspergillus fumigatus it was 64 µg/mL (≈ 123 µM); in the assay with Candida parapsilosis it was 8 µg/mL (≈ 15.4 µM); with Aspergillus flavus, 1 µg/mL (≈ 1.92 µM); in the assay with Cryptococcus neoformans, 0.5 µg/mL (≈ 0.961 µM).
Consider `CC(C)C1=CC2CC3(C=O)[C@@H]4CC[C@@H](C)[C@H]4CC2(CO[C@H]2CN(C/C=C\Br)[C@H](C)CO2)[C@]13C(=O)O`, for which the MIC is less than 0.06 µg/mL with Candida albicans; 1 µg/mL (≈ 1.82 µM) with Nakaseomyces glabratus; greater than 128 µg/mL with Aspergillus fumigatus; greater than 128 µg/mL with Candida parapsilosis; greater than 128 µg/mL with Aspergillus flavus; greater than 128 µg/mL with Cryptococcus neoformans.
With `CC(C)C1=CC2CC3(C=O)[C@@H]4CC[C@@H](C)[C@H]4CC2(CO[C@H]2CN(C/C=C\Cl)[C@H](C)CO2)[C@]13C(=O)O`, the MIC was 0.125 µg/mL (≈ 0.247 µM) against Candida albicans; 1 µg/mL (≈ 1.98 µM) in the assay with Nakaseomyces glabratus; greater than 128 µg/mL with Aspergillus fumigatus; greater than 128 µg/mL in the assay with Candida parapsilosis; greater than 128 µg/mL in the assay with Aspergillus flavus; 128 µg/mL (≈ 253 µM) with Cryptococcus neoformans.
Consider `C=C(Cl)CN1C[C@H](OCC23C[C@@H]4[C@H](C)CC[C@H]4C4(C=O)CC2C=C(C(C)C)[C@@]34C(=O)O)OC[C@H]1CO`, for which the MIC with Candida albicans is 0.5 µg/mL (≈ 0.958 µM); in the assay with Nakaseomyces glabratus it was 1 µg/mL (≈ 1.92 µM); in the assay with Aspergillus fumigatus, greater than 128 µg/mL; in the assay with Candida parapsilosis, 128 µg/mL (≈ 245 µM); in the assay on Aspergillus flavus, greater than 128 µg/mL; in the assay with Cryptococcus neoformans, 2 µg/mL (≈ 3.83 µM).
